Structures can show the parent of a compound that is named as a salt. Where two headings read alike, the source gives them in different places.
Tests used:
P. falciparum D6 strain = assay: Antimalarial activity against P. falciparum D6 strain; format: cell-based, Plasmodium falciparum; conditions: among the 11 compounds most active against adult S. mansoni
S. mansoni = assay: In vivo efficacy study in S. mansoni-infected mice; design: species or system Schistosoma mansoni; conditions: single oral gavage, 200 mg/kg (1) or 100 mg/kg (19); for Mean number of worms (SD): 21 days post-dosing
Outline: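 Female NMRI mice (three weeks old, acclimatized one week) were each infected with 100 cercariae subcutaneously in the nuchal fold. At day 49 they received one oral gavage of test compound in Tween 80/ethanol (70:30, 10% of volume) plus tap water (sonicated, 35 °C); there were four mice per group and four untreated controls. Mice were killed 21 days post-dosing, and worms from mesenteric veins and liver were sexed, counted, and classed as dead or alive. Worm burden reduction was based on living worms versus controls, with a Kruskal-Wallis test.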

[1] = tested on: newly transformed schistosomula (NTS); assay: In vitro screening of newly transformed schistosomula; format: cell-based, Schistosoma mansoni; conditions: 72 h, read-out: NTS EC50
Outline: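 Cercariae shed from Biomphalaria glabrata under light for 4 h were mechanically transformed and kept in M199 with 5% FCS, antibiotic mastermix and pen./strep. at 37 °C, 5% CO2. 40–50 larvae per well were exposed to 10, 7.5, 5, 3.75, 2.5, 1 or 0.25 μM test compound, with DMSO (<1%) as control. Viability was scored visually at 24 and 72 h (0–3, 0.5 steps), and the assay was repeated once. Scores were normalized to vehicle, and EC50 came from a four- or two-parameter sigmoid least-squares fit.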

[2] = Metabolic stability assay in murine liver microsomes; format: in vitro ADME; conditions: for Microsomal stability t1/2: murine liver microsomes, 1 μM, 37 °C
Outline: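 Test compound (1 μM) was incubated at 37 °C with mouse liver microsomes (0.5 mg/ml protein) in potassium phosphate buffer, pH 7.4, with 1.0 mM EDTA. Reactions were started with NADPH and quenched with ice-cold acetonitrile every 15 min up to 1 h. Depletion was followed by LC-MS/MS (ESI+, C18) against internal standards. A first-order exponential decay fit gave t1/2, and CLint was derived assuming hepatic blood flow of 90 ml/min/kg.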

adult S. mansoni = assay: In vitro screening of adult S. mansoni worms, visual viability scoring; format: cell-based; conditions: Schistosoma mansoni, 72 h, read-out: Adult S. mansoni EC50
Outline: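 Adult worms were recovered from mouse mesenteric veins at day 49 post-infection and held in RPMI 1640 with 5% FCS and antibiotics at 37 °C, 5% CO2. Two worm pairs per well were exposed to 40, 30, 20, 10, 7.5, 5, 2.5 or 1 μM test compound, with DMSO (<1%) as control. Viability was scored visually at 24 and 72 h (0–3, 0.5 steps). Duplicates, repeated once. Scores were normalized to vehicle, and EC50 came from a four-parameter sigmoid fit (two-parameter if not applicable).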

EC50 ([1]; Schistosoma mansoni) [µM]	SMILES	EC50 (adult S. mansoni) [µM]	further results
6.23	N=C(NN=Cc1ccc(C(F)(F)F)cc1)NN=Cc1ccc(C(F)(F)F)cc1 [Compound 12, 2,2’-Bis[(4-trifluoromethylphenyl)methylene]carbonimidic Dihydrazide Hydrochloride]		
3.31	N=C(NN=Cc1ccc(OC(F)(F)F)cc1)NN=Cc1ccc(OC(F)(F)F)cc1 [Compound 16, 2,2’-Bis[(4-trifluoromethoxyphenyl)methylene]carbonimidic Dihydrazide Hydrochloride]	8.06	
2.01	N=C(NN=CCc1ccc(OC(F)(F)F)cc1)NN=CCc1ccc(OC(F)(F)F)cc1 [Compound 17, 2,2’-Bis[(4-trifluoromethoxyphenyl)ethylidene]carbonimidic Dihydrazide Hydrochloride]	4.91	
4.63	N=C(NN=Cc1ccc(OC(F)F)cc1)NN=Cc1ccc(OC(F)F)cc1 [Compound 18, 2,2’-Bis[(4-difluoromethoxyphenyl)methylene]carbonimidic Dihydrazide Hydrochloride]	5.12	
1.66	Cl.N#Cc1cccc(C=NNC(=N)NN=Cc2cccc(C#N)c2)c1 [Compound 21, 2,2’-Bis[(3-cyanophenyl)methylene]carbonimidic Dihydrazide Hydrochloride]	4.04	Microsomal stability t1/2 [2]: 0.967 h
1.12	N#Cc1cccc(CC=NNC(=N)NN=CCc2cccc(C#N)c2)c1 [Compound 23, 2,2’-Bis[(3-cyanophenyl)ethylidene]carbonimidic Dihydrazide Hydrochloride]	2.69	
	N=C(NN=Cc1ccc(-c2ccccc2)cc1)NN=Cc1ccc(-c2ccccc2)cc1 [Compound 26, 2,2’-Bis[(4-diphenyl)methylene]carbonimidic Dihydrazide Hydrochloride]		EC50 ([1]; four- (a) or two-parameter (b) sigmoid fit): 4.43 µM
5.71	N=C(NN=Cc1ccc([N+](=O)[O-])cc1)NN=Cc1ccc([N+](=O)[O-])cc1 [Compound 27, 2,2’-Bis[(4-nitrophenyl)methylene]carbonimidic Dihydrazide Hydrochloride]		
2.44	N=C(NN=Cc1ccc(N2CCOCC2)cc1)NN=Cc1ccc(N2CCOCC2)cc1 [Compound 33, 2,2’-Bis[(4-morpholinophenyl)methylene]carbonimidic Dihydrazide Hydrochloride]	6.45	
2.7	COc1cc(OC)c(CC=NNC(=N)NN=CCc2cc(Cl)c(OC)cc2OC)cc1Cl [Compound 37, 2,2’-Bis[(2,4-dimethoxy-5-chlorophenyl)ethylidene]carbonimidic Dihydrazide Hydrochloride]		
3.3	N=C(N/N=C/c1cccc([N+](=O)[O-])c1)N/N=C/c1cccc([N+](=O)[O-])c1 [Compound 49, N',2-bis((E)-3-nitrobenzylidene)hydrazine-1-carboximidhydrazide Hydrochloride]	9.47	
3.09	N=C(N/N=C/c1cccc(-c2ccccc2)c1)N/N=C/c1cccc(-c2ccccc2)c1 [Compound 52, (E)-N'-((E)-[1,1'-biphenyl]-3-ylmethylene)-2-([1,1'-biphenyl]-3-ylmethylene)hydrazine-1-carboximidhydrazide Hydrochloride]	7.57	
3.37	N=C(N/N=C/c1ccc(-c2ccc(F)cc2)cc1)N/N=C/c1ccc(-c2ccc(F)cc2)cc1 [Compound 53, (E)-2-((4'-fluoro-[1,1'-biphenyl]-4-yl)methylene)-N'-((E)-(4'-fluoro-[1,1'-biphenyl]-4-yl)methylene)hydrazine-1-carboximidhydrazide Hydrochloride]		
3.84	N=C(N/N=C/c1ccc(Oc2ccccc2)cc1)N/N=C/c1ccc(Oc2ccccc2)cc1 [Compound 57, N',2-bis((E)-4-phenoxybenzylidene)hydrazine-1-carboximidhydrazide Hydrochloride]	7.07	
4.51	N=C(N/N=C/c1ccc(Oc2ccc(F)cc2)cc1)N/N=C/c1ccc(Oc2ccc(F)cc2)cc1 [Compound 58, N',2-bis((E)-4-(4-fluorophenoxy)benzylidene)hydrazine-1-carboximidhydrazide Hydrochloride]	8.59	
2.7	N=C(N/N=C/c1ccc(Oc2ccc(Cl)cc2)cc1)N/N=C/c1ccc(Oc2ccc(Cl)cc2)cc1 [Compound 59, N',2-bis((E)-4-(4-chlorophenoxy)benzylidene)hydrazine-1-carboximidhydrazide Hydrochloride]	5.52	
2.5	N=C(N/N=C/c1ccc2ccccc2n1)N/N=C/c1ccc2ccccc2n1 [Compound 62, (E)-N'-((E)-quinolin-2-ylmethylene)-2-(quinolin-2-ylmethylene)hydrazine-1-carboximidhydrazide Hydrochloride]	7.49	
0.65	N=C(N/N=C/c1cnc2ccccc2c1)N/N=C/c1cnc2ccccc2c1 [Compound 63, (E)-N'-((E)-quinolin-3-ylmethylene)-2-(quinolin-3-ylmethylene)hydrazine-1-carboximidhydrazide Hydrochloride]		
1.57	N=C(N/N=C/c1ccnc2ccccc12)N/N=C/c1ccnc2ccccc12 [Compound 64, (E)-N'-((E)-quinolin-4-ylmethylene)-2-(quinolin-4-ylmethylene)hydrazine-1-carboximidhydrazide Hydrochloride]		
1.24	N#Cc1cc(/C=N/NC(=N)N/N=C/c2ccc(Cl)c(C#N)c2)ccc1Cl [Compound 71, N',2-bis((E)-4-chloro-3-cyanobenzylidene)hydrazine-1-carboximidhydrazide Hydrochloride]		
4.02	Cl.N#Cc1cc(/C=N/NC(=N)N/N=C/c2ccc(OC(F)(F)F)cc2)ccc1F [Compound 77, N'-((E)-3-cyano-4-fluorobenzylidene)-2-((E)-4-(trifluoromethoxy)benzylidene)hydrazine-1-carboximidhydrazide Hydrochloride]	6.76	half-life at 1 μM ([2]; mouse, liver microsomes, pH 7.4): 4.66 h
4.44	C#CCOc1ccc(/C=N/NC(=N)N/N=C/c2ccc(C(=O)c3ccccc3)cc2)cc1 [Compound 86, N'-((E)-4-benzoylbenzylidene)-2-((E)-4-(prop-2-yn-1-yloxy)benzylidene)hydrazine-1-carboximidhydrazide Hydrochloride]		

SMILES	EC50 ([1]; Schistosoma mansoni) [µM]	EC50 (adult S. mansoni) [µM]	further results
Cl.N#Cc1cc(C=NNC(=N)NN=Cc2ccc(F)c(C#N)c2)ccc1F [Compound 1, 2,2’-Bis[(3-cyano-4-fluorophenyl)methylene]carbonimidic Dihydrazide Hydrochloride]	1.25	5.46	Antimalarial activity in vitro and in vivo (ranking) (P. falciparum D6 strain): most potent antimalarial activity in vitro and in vivo; Tolerability in mice (S. mansoni): well tolerated; Mean number of worms (SD) (S. mansoni): 24.3 (4.3); Microsomal stability t1/2 [2]: 3.1 h
Cl.N=C(NN=CCc1ccc(OC(F)F)cc1)NN=CCc1ccc(OC(F)F)cc1 [Compound 19, 2,2’-Bis[(4-difluoromethoxyphenyl)ethylidene]carbonimidic Dihydrazide Hydrochloride]	2.79	2.78	Tolerability in mice (S. mansoni): well tolerated; Mean number of worms (SD) (S. mansoni): 28.3 (10.6)

Reference: article PMC11101930 (International Journal for Parasitology: Drugs and Drug …, 2024)
